Diaph inh CS – inhibits diaphorase or chemically oxidizes, flagging diaphorase assay artifacts; diaphorase resazurin-to-resorufin fluorescence, NADH, 16 min; bacterial (C. kluyveri) enzyme, not human; inhibition, % at 20 µM; 190,000 compounds, 0.69% hits;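 active = primary screen inhibition at 20 µM above a set limit, cut at about 50% in these data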
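material = Clostridium kluyveri diaphorase enzyme | amount = 0.14 U/mL diaphorase, enzyme working solution | schedule = incubation 16 min, room temperature | detection = fluorescence of resorufin formed from resazurin, Ex 544/Em 590 nm | benchmarks = positive control minus NADH, DMSO neutral control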
PfG6PD inh – PfG6PD (Plasmodium falciparum) enzyme inhibition; PfGluPho enzyme, NADPH resazurin-diaphorase fluorescence; inhibition, % at 20 µM; 350,000 compounds, 0.78% hits;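 active = inhibition reaching at least a set limit at 20 µM in the primary screen, cut at about 59% in these data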
HKDC1 inh – inhibitors of human hexokinase HKDC1; AID 493160; 340,000 compounds, 0.16% hits; recombinant HKDC1, G6PDH/diaphorase resazurin coupled fluorescence; Q2TB90; inhibition, % at 20 µM;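 active = inhibition above about 35% when tested at 20 µM, limit read from the data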
Target sequence (Q2TB90 whole entry, looked up): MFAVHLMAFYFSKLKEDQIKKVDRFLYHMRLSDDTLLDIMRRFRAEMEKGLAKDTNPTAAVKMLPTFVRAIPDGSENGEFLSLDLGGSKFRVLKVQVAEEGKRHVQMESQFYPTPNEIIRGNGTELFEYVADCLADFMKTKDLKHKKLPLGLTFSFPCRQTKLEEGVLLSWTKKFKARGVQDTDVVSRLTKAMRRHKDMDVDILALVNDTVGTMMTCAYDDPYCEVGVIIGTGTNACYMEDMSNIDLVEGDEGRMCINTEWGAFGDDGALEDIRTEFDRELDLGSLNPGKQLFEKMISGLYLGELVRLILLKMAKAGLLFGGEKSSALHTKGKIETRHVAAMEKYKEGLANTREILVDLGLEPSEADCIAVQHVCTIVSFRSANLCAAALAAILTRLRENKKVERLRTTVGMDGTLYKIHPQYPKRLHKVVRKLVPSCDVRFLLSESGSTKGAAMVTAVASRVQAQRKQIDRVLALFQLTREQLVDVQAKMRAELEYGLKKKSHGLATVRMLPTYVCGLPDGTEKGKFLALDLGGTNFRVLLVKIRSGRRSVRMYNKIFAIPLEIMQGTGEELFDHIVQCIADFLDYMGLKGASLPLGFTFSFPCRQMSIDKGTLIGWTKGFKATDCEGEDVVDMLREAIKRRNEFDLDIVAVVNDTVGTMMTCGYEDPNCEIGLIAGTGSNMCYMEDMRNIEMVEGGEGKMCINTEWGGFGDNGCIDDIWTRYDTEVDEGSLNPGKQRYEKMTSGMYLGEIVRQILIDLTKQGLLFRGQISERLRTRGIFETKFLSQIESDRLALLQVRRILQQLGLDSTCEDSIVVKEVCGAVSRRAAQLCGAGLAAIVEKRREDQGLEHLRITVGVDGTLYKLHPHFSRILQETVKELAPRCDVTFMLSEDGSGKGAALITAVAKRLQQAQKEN
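test system = in-house recombinant HK5 (HKDC1) enzyme | amount = HKDC1 at 5 µg/mL | control set = DMSO-enzyme wells negative, buffer-substituted wells positive | compound = one dose of 20 µM, 1% DMSO | schedule = reaction time 90 min, room temperature, protected from light | technique = resorufin fluorescence at 613 nm | reagent = glucose with 1 mM ATP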
Diaph act CS – activates diaphorase or chemically reduces, flagging diaphorase assay artifacts. Diaphorase/resazurin coupled assay, resorufin fluorescence, 16 min; stronger effect = higher value; 1 = vehicle wells, 0 = NADH-free wells. activation factor at 20 µM. 190,000 compounds, 0.005% hits;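 active = diaphorase activity raised at least twofold by the compound at 20 µM; inactive = activation factor below 2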
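Material: Clostridium kluyveri diaphorase, purified enzyme; Quantity: enzyme 0.07 U/mL final; Medium: HEPES pH 7.4 buffer with MgCl2 and Tween 20; Dosing: single compound dose of 20 µM, 1% DMSO final; Schedule: 16 min reaction at room temperature; Measured by: red resorufin fluorescence at 544/590 nm excitation/emission.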
G6PDH CS – counter-screen for G6PDH assay hits: L. mesenteroides G6PDH inhibition | 200,000 compounds, 0.12% hits | Purified L. mesenteroides G6PDH, diaphorase/resazurin coupled fluorescence, 45 min | AID 1020 | inhibition, % at 5 µM; in the data active = inhibition above about 50%
Each line names hits and unclear results; the compound was inactive in the other large screens. The list is not random: actives were taken first. Their share in the collection is about 1.2%.

O=C(NC1CCCCCCC1)NC1CCCCC1	none
COc1ccc(C(=O)NCC(=O)OCC(=O)N2CC(C)OC(C)C2)cc1OC (stereo unspecified)	none (no result: Diaph inh CS, Diaph act CS, G6PDH CS)
C[C@@H]1CCC[C@@]2(O[C@H](CCO)C[C@H](O)[C@H]2O)O1	none (no result: Diaph inh CS, Diaph act CS, G6PDH CS)
Cc1ccc2c(Cl)cc(Cl)c(OCC(=O)NCc3ccco3)c2n1	Diaph inh CS 54.1 (no result: PfG6PD inh, HKDC1 inh)
CC(=O)NC1=C(NC2CCS(=O)(=O)C2)C(=O)c2ccccc2C1=O (stereo unspecified)	none
CC(=O)c1ccc(NC(=O)c2ccc(C)c(Br)c2)cc1	Diaph inh CS 94
N#Cc1c(-c2cccc(Br)c2)cc(-c2ccco2)[nH]c1=O	Diaph inh CS 66.7
CCOc1ccc(S(=O)(=O)N(CC(=O)N/N=C/c2ccc(-c3ccc([N+](=O)[O-])cc3)o2)c2ccccc2)cc1	Diaph inh CS 61.7
COCCN=c1scc(-c2ccco2)n1/N=C/c1ccc(O)c(O)c1O	Diaph inh CS 79.7
Cc1ccc2c(Cl)cc(Cl)c(OCC(=O)NC(=O)NCc3ccco3)c2n1	none
O=C(NNC(=O)c1cc(O)c(O)c(O)c1)NC1CCCCC1	Diaph inh CS 50.5
Cc1ccc(CN(Cc2cc3cc4c(cc3[nH]c2=O)OCCO4)Cc2nnnn2Cc2ccco2)cc1	Diaph inh CS 58
O=C(N/N=C/c1ccc(N2CCCCC2)o1)c1ccccc1	none
Cc1cc(Br)ccc1-n1[nH]c(C)c(C=Nc2cccc3nsnc23)c1=O	Diaph inh CS 61.1
CC(=O)N1c2ccc(S(=O)(=O)N3CCCC3C(=O)NCc3ccccc3Cl)cc2CC1C (stereo unspecified)	none (no result: Diaph inh CS, Diaph act CS, G6PDH CS)
CCOC(=O)N1CCN(C(=O)c2ccc3c(=O)n(-c4ccccc4F)c(=S)[nH]c3c2)CC1	Diaph inh CS 50.3
COc1ccc(/C=N/NC(=O)c2nn(-c3ccc(Cl)cc3)c(=O)c3c(N)scc23)cc1	Diaph inh CS 50.4
Cc1ccc(-c2cc3c(nn2)-c2ccccc2C3=O)cc1	none (no result: Diaph inh CS, Diaph act CS, G6PDH CS)
COc1ccc(C(=O)NNC(=S)NC(=O)c2ccc(Cl)cc2)cc1	none (no result: Diaph inh CS, Diaph act CS, G6PDH CS)
Fc1ccc(C2=Nn3c(Cc4ccccc4F)nnc3SC2)cc1	none
COc1cc(OC)cc(C(=O)N2CCN(Cc3ccc4c(c3)OCO4)CC2)c1	none (no result: Diaph inh CS, Diaph act CS, G6PDH CS)
O=c1oc2ccccc2c(Nc2ccccc2O)c1[N+](=O)[O-]	Diaph inh CS 58.5
c1cc(Nc2ncnc3sc4c(c23)CCC4)ccn1	none
CCOC(=O)C1=C(C)c2ccccc2OC1(CC)C(=O)OCC (stereo unspecified)	none (no result: Diaph inh CS, Diaph act CS, G6PDH CS)
CCCOc1c(Br)cc(C(=O)OCC(=O)NC2CC2)cc1OC	none (no result: Diaph inh CS, Diaph act CS, G6PDH CS)
CCCCn1c(=O)[nH]c2nc3cc(N)ccc3nc2c1=O	Diaph inh CS 67
Cc1ccc(NC(=O)CN2CCN(CCN=CC3=C(O)CC(c4ccc(C)cc4)CC3=O)CC2)cc1 (stereo unspecified)	none (no result: Diaph inh CS, Diaph act CS)
CN1C(=O)N(C)C2(c3ccccc3)NC(=O)NC12c1ccccc1 (stereo unspecified)	none
COC(=O)c1ccc(C2C(C(=O)c3ccco3)=C(O)C(=O)N2CC2CCCO2)cc1 (stereo unspecified)	none (no result: Diaph inh CS, Diaph act CS, G6PDH CS)
CC1=C(C(=O)OCc2ccc3c(c2)OCO3)C(c2ccccc2)NC(=O)N1 (stereo unspecified)	none
CCCOC(=O)C1=C(C)N(C)C(=O)NC1c1cc2c(cc1[N+](=O)[O-])OCO2 (stereo unspecified)	none
CCOC(=O)Cn1c(C)[n+](CC(=O)c2ccccc2)c2ccccc21	none (no result: Diaph inh CS, Diaph act CS, G6PDH CS)
CN(C)c1cccc2c(C=C(C#N)C#N)ccc(N(C)C)c12	Diaph inh CS 61.5
Cc1cc(N2C(=O)C=CC2=O)c([N+](=O)[O-])cc1C	PfG6PD inh 91.3
Nc1ccc(N)c(C(=O)O)c1	PfG6PD inh 70.9, HKDC1 inh 36.0 (no result: Diaph inh CS, Diaph act CS, G6PDH CS)
Cc1ccc(C(=O)NC(=S)NNC(=O)CC#N)cc1	Diaph inh CS 57.4
CCOP(=O)(c1ccc(N(C)C)cc1)C(O)c1cc(OC)c(OC)c(OC)c1 (stereo unspecified)	none
Cc1nc2ccccc2n1S(=O)(=O)c1cc(C(=O)O)ccc1Cl	none (no result: Diaph inh CS, Diaph act CS, G6PDH CS)
Clc1ccc(-c2c[nH]c3ccccc23)nn1	Diaph inh CS 63.0
Cc1cccn2c(=O)cc(COC(=O)C(C)Oc3ccccc3)nc12 (stereo unspecified)	none (no result: Diaph inh CS, Diaph act CS, G6PDH CS)
Fc1ccc(NC(=S)Nc2cccc3ccccc23)cc1F	none (no result: Diaph inh CS, Diaph act CS, G6PDH CS)
Cc1cc([N+](=O)[O-])ccc1-c1ccc(C2Nc3ccccc3C(=O)N2O)o1 (stereo unspecified)	Diaph inh CS 68
CCN(c1ccc(NC(=O)COC(=O)C2CCN(c3ccc(C(F)(F)F)cn3)CC2)cc1)C(C)C	none (no result: Diaph inh CS, Diaph act CS, G6PDH CS)
COC1=CC(=O)c2ccccc2C1=O	none (no result: Diaph inh CS, Diaph act CS, G6PDH CS)

Source: PubChem BioAssay
